HTRA1 inhibitor = HTRA1 serine protease inhibitors, primary screen, biochemical, fluorescence polarization, HTS | Q92743 | recombinant HTRA1, FP-rhodamine activity-based probe | inhibition, % at 5.96 µM | 0.5% of 340,000 active | AID 504803, 2011; in the data active = inhibition above about 36%;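 note: 0% = enzyme with DMSO and 100% = wells lacking enzyme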
PRMT1 FP inh = PRMT1 methyltransferase inhibitors, primary screen, biochemical, fluorescence polarization. 1.3% of 370,000 active. recombinant PRMT1, activity-based probe fluorescence polarization. Protein arginine N-methyltransferase 1 (Homo sapiens), Q99873. inhibition, % at 2.79 µM;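 active = inhibition above about 21% made by adding two undisclosed values, limit read from the data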
Target sequence (Q99873 whole entry, looked up): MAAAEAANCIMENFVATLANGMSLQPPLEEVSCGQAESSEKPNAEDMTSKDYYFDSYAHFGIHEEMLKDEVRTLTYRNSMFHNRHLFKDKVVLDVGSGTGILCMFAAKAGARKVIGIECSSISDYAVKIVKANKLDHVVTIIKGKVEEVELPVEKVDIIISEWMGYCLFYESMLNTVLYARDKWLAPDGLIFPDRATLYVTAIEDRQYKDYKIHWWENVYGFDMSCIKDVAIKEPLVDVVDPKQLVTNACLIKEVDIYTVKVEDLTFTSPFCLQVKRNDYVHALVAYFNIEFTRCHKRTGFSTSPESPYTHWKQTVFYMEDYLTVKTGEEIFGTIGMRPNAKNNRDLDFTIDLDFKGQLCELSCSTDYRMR
SIAE inh = human SIAE inhibitors, primary screen, biochemical, fluorescence polarization, FP-Rh probe, 1536-well HTS. Sialate O-acetylesterase (Homo sapiens), Q9HAT2. inhibition, % at 9.66 µM. 0.69% of 370,000 active. SIAE FP-Rh probe binding;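 active = inhibition above a cutoff: mean of compounds within the control limits plus 3 SD of those, cut at about 17% in these data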;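 note: 0% = plate median of compound wells and 100% = probe without SIAE protein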
TCR-CD3 inh = inhibitors of human TCR-CD3 interaction, primary screen, biochemical, fluorescence, TAMRA-labeled TCR probe | inhibition, % at 9.4 µM | 0.37% of 360,000 active;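 note: recombinant mutant TCR 2C K166C tagged with TAMRA read by polarization; 0% = receptor in buffer alone and 100% = receptor with positive control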
mABHD4 FP = ABHD4 inhibitors, primary screen, biochemical, fluorescence polarization, mouse; (Lyso)-N-acylphosphatidylethanolamine lipase (Mus musculus), Q8VD66; purified mABHD4, FP-Rh probe fluorescence polarization; inhibition, % at 8.92 µM; 0.54% of 370,000 active; AID 720543, 2013;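 active = inhibition exceeding the mean over every tested compound plus 3 SD, cut at about 30% in these data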;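 note: 0% = plate median of compound wells and 100% = S159A mutant with DMSO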
Target sequence (Q8VD66 whole entry, looked up): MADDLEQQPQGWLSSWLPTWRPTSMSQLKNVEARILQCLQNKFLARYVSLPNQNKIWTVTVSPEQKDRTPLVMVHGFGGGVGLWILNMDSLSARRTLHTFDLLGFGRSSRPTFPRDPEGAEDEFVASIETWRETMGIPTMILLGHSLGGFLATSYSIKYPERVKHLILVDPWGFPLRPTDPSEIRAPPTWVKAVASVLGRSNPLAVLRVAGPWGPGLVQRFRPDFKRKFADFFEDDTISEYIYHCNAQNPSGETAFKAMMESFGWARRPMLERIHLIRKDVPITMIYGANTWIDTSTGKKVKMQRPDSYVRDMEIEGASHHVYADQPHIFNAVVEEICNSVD
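Assay system: mouse ABHD4 enzyme, wild type / Also added: fluorescent activity-based probe FP-Rh / Doses: single nominal dose of 8.92 µM, 0.89% DMSO final / Timing: 45 min compound pre-incubation plus 60 min probe step, 25 °C / Signal: FP readout, ex 525 nm / em 598 nm / Control set: S159A mutant/DMSO as 100%, compound-well median as 0%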
HTRA1 conf = HTRA1 protease inhibitors, retest, confirmation, biochemical, fluorescence polarization | shares compounds with HTRA1 inhibitor | recombinant HTRA1, FP-rhodamine activity-based probe | inhibition, % at 5.96 µM | 66% of 1,600 active;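 active = mean inhibition over three repeats above a set limit taken from the earlier primary screen, cut at about 37% in these data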;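 note: 0% = HTRA1 with DMSO and 100% = wells lacking HTRA1; inhibitors block probe binding so polarization drops and inhibition rises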
BSA TAMRA ctr = compounds interfering with TAMRA-BSA probe, counter-screen for TCR-CD3 interaction inhibitor project, biochemical, fluorescence, TAMRA-labeled BSA | TAMRA-labeled BSA probe fluorescence counterscreen | 10% of 1,200 active | inhibition, % at 9.4 µM | AID 652035, 2013 | shares compounds with TCR-CD3 inh; in the data active = inhibition above about 23%;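 note: 0% = buffer low control and 100% = reference high control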
TCR-CD3 conf = TCR-CD3 interaction inhibitors, retest, confirmation, biochemical, fluorescence, TAMRA-labeled TCR probe; shares compounds with TCR-CD3 inh; inhibition, % at 9.4 µM; AID 652036, 2013; TAMRA-labeled TCR probe fluorescence binding assay; 48% of 1,200 active
PRMT1 confirm = PRMT1 methyltransferase inhibitors, confirmation, biochemical, fluorescence polarization, triplicate | AID 687036, 2013 | shares compounds with PRMT1 FP inh | inhibition, % at 2.79 µM | recombinant His-PRMT1, activity-based probe fluorescence polarization | 42% of 3,300 active;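 active = mean inhibition across replicates above the hit cutoff derived for the earlier primary screen, cut at about 22% in these data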
mABHD4 conf = ABHD4 inhibitors, retest, confirmation, biochemical, fluorescence polarization, mouse. shares compounds with mABHD4 FP. 55% of 1,800 active. inhibition, % at 8.92 µM. AID 720658, 2013. purified mABHD4, FP-Rh probe fluorescence polarization;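 active = mean inhibition across replicates above the hit cutoff set in the primary screen, cut at about 30% in these data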;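 note: 0% = wild-type ABHD4 with DMSO and 100% = catalytically dead S159A mutant with DMSO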
An asterisk follows results filed as active; · = not tested or not shown. Most compounds without a hit are left out; they make up all but 2.5% or so of the library. Cut-off read from the data, not from the text of the source, unless noted: active = inhibition above about 19%; inactive = the rest.

SMILES	HTRA1 inhibitor	PRMT1 FP inh	SIAE inh	TCR-CD3 inh	mABHD4 FP	HTRA1 conf	mABHD4 conf	others
O=C1/C(=C/c2ccco2)CCC1C1CCCC1 (stereo not given)	10.0	2.4	2.8	-8.0	4.9	·	·
C#CNC(=O)C1(CC=C)CCNCC1	2.1	-1.1	-1.4	5.8	8.6	·	·
O=c1c(-c2ccc([N+](=O)[O-])cc2)coc2c(O)c(O)ccc12	66.1*	38.4*	-2.1	16.0	42.2*	68.1*	22.1
Cc1ccc(S(=O)(=O)/N=C2\C=C(Nc3cccc(C(=O)O)c3)C(=O)c3ccccc32)cc1	52.3*	1.9	3.9	-0.2	32.9*	29.9	61.9*
CC1CCCC(C)N1/N=C/c1ccc(O)c(O)c1 (stereo not given)	43.3*	7.2	5.7	23.3*	36.5*	29.1	11.8	BSA TAMRA ctr=-1.0;TCR-CD3 conf=20.2*
O=C(NCc1ccccn1)C1Nc2ccc(C(F)(F)F)cc2C2C=CCC12 (stereo not given)	45.2*	10.5	15.6	-5.6	31.8*	4.3	3.6
COc1cccc(CNC(=O)C2CCN(S(=O)(=O)c3ccc4c(c3)CC(C)N4C(C)=O)CC2)c1 (stereo not given)	-7.5	2.1	-3.8	-3.4	-0.2	·	·
O=C1C(NS(=O)(=O)c2cccs2)=C(N2CCN(c3cccc(C(F)(F)F)c3)CC2)C(=O)c2ccccc21	44.9*	9.7	3.0	0.2	43.2*	69.5*	69.9*
CN(CCc1cn[nH]c1)C(=O)C1CCC(=O)N(CC2CCCCC2)C1 (stereo not given)	-0.7	0.5	-4.8	-5.8	-6.6	·	·
COc1cc(NC(=O)CSc2nnc(-c3cc(C)on3)o2)cc(OC)c1	-0.2	-0.6	-6.2	-1.8	-1.8	·	·
Cc1ccccc1NC1=NCC(c2ccc([N+](=O)[O-])cc2)S1 (stereo not given)	-2.8	4.5	7.5	-3.8	-0.9	·	·
O=C(CCc1ccccc1)Nc1ccc(S(=O)(=O)Nc2nccs2)cc1	-0.5	3.6	0.4	-1.9	-0.3	·	·
C#CCN1CC(COc2ccccc2)Oc2cccc(Oc3ccc(C(C)C)cc3)c2S1(=O)=O (stereo not given)	·	-0.5	-4.0	6.6	-6.6	·	·
O=C1c2cccc(Cl)c2C(=O)c2c1cccc2N1CCCC1	65.1*	7.0	7.9	-7.3	65.6*	64.7*	85.4*
CCOc1ccccc1N1CCN(C2=C(NS(=O)(=O)c3cccs3)C(=O)c3ccccc3C2=O)CC1	63.2*	-1.1	12.5	0.8	48.4*	67.5*	61.7*
COc1cccc(CNC(=O)Cc2ccc(OC)c(S(=O)(=O)N3CCOCC3)c2)c1	-2.0	-2.5	0.7	-0.6	4.5	·	·
COc1ccc(NC(=O)c2ccc(NC(=O)C(C)C)cc2)c([N+](=O)[O-])c1	0.1	0.7	4.3	-4.0	-6.3	·	·
CCCCOC(=O)c1ccc(NC(=O)COC(=O)C2CC2C)cc1 (stereo not given)	-7.7	-0.1	-6.1	0.7	-6.7	·	·
CCC(=O)OC1(C(C)=O)CCC2C3CCC4=CC(=O)CCC4(C)C3CCC21C (stereo not given)	-8.0	-3.9	5.6	9.4	-0.4	·	·
COc1cc(NC(=O)CCc2nnc3ccc(N4CCN(C)CC4)nn23)cc(OC)c1	0.5	-3.1	-1.3	5.4	-2.5	·	·
CN(C)c1ccc(NC2=C(Cl)C(=O)c3ccccc3C2=O)cc1	62.6*	9.8	9.7	-2.5	42.6*	58.5*	54.0*
FC(F)(F)c1ccc2c(c1)C1C=CCC1C(c1ccncc1)N2 (stereo not given)	51.6*	7.6	9.8	-19.0	38.8*	58.7*	13.2
COC(=O)C1CN(Cc2cn(Cc3ccc(F)cc3)nn2)CCS(=O)(=O)N1Cc1ccc(F)cc1 (stereo not given)	·	-1.0	6.2	·	-1.0	·	·
Cc1cccnc1Nc1nc(-c2ccc(O)c(O)c2)cs1	80.9*	10.4	-6.0	16.8	35.2*	69.7*	43.2*
Cn1c(CNC(=O)c2ccccc2F)nnc1SCC(=O)c1ccccc1	5.7	4.8	1.8	10.4	5.3	·	·
SMILES	HTRA1 inhibitor	PRMT1 FP inh	SIAE inh	TCR-CD3 inh	mABHD4 FP	HTRA1 conf	mABHD4 conf	others
O=c1cc2oc3cc(O)c(O)cc3c(-c3ccccc3[N+](=O)[O-])c-2cc1O	58.5*	17.1	14.2	101.5*	53.0*	68.2*	55.3*	BSA TAMRA ctr=-12.8;TCR-CD3 conf=83.5*
COc1c(OC2OC(C(=O)O)C(O)C(O)C2O)cc(O)c2c(=O)cc(-c3ccccc3)oc12 (stereo not given)	0.6	10.1	2.2	-3.0	14.9	·	·
O=C(Nc1nnc(CCN2CCCCC2)s1)c1ccccc1Cl	3.1	4.2	-4.2	-3.2	-4.5	·	·
Oc1ccccc1N=Cc1c(O)ccc2ccccc12	63.3*	13.1	11.2	28.7*	44.6*	77.6*	44.6*	BSA TAMRA ctr=-8.8;TCR-CD3 conf=37.0*
Cc1ccnc(Nc2nc(-c3ccc(O)c(O)c3)cs2)c1	73.5*	2.5	15.7	9.6	42.0*	85.1*	47.2*
Cc1cccc2c(N=Nc3ccc(S(=O)(=O)Nc4cccc(Cl)c4)cc3[N+](=O)[O-])c(O)[nH]c12	37.2*	1.3	3.0	3.4	43.0*	27.7	-42.7
Cc1c(/C=N\NC(=O)C2COc3ccccc3O2)c2ccccc2n1C (stereo not given)	-0.4	1.3	5.2	-2.7	5.5	·	·
CC1=C(O)C(=O)C(c2c(C)cc(C)c(Br)c2C)=C(O)C1=O	84.1*	25.0*	16.4	22.7*	78.7*	73.7*	73.8*	BSA TAMRA ctr=0.0;TCR-CD3 conf=14.6;PRMT1 confirm=23.5*
Cc1ccc(S(=O)(=O)/N=C2\C=C(Nc3cccc(C(=O)O)c3)C(=O)c3ccccc32)c(C)c1	57.9*	0.6	15.5	-0.2	47.3*	62.7*	101.0*
c1cc2ccn(CC3CC3)c2cc1-c1ccc2ccn(CC3CC3)c2c1	·	-1.3	-5.7	·	27.9	·	·
COc1ccc(NC(=O)Nc2cccc3c2O[C@H](CN(C)C(=O)Nc2ccc4c(c2)OCO4)[C@@H](C)CN([C@H](C)CO)C3=O)cc1	-1.1	1.5	7.6	5.1	3.5	·	·
